Results as given in ChEMBL document CHEMBL3352177, “C-glycoside mimetics inhibit glioma stem cell proliferation, migration, and invasion” (J Med Chem, 2014).

Assays:
[1] = Antimigratory activity against human Gli7 cells on matrix containing laminin after 24 hrs by 2-D migration assay; assay type: functional, cell-based
Summary of the method: (§1)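 Boyden chamber 2D migration toward serum over 24 h on fibronectin, vitronectin or laminin matrix. Cells in DMEM with 0.1% BSA in the upper compartment with or without compound; 10% FCS medium below. Gli4/Gli7 taken from neurosphere cultures. Migrated cells methanol-fixed, crystal violet stained, counted at ×200. Ki from Hill equation fit; ≥3 independent experiments, each point in quadruplicate.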

[2] = Antiproliferative activity against human Gli7 cells after 48 to 72 hrs by MTT assay; assay type: functional, cell-based
Summary of the method: (§2)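 MTT assay read 48 and 72 h after compound addition. Cell lines grown in DMEM with 10% heat-inactivated FCS, 2 mM L-glutamine, 1 mM sodium pyruvate; GBM stem cells grown as nonadherent neurospheres. IC50 by Hill equation fit; ≥3 independent experiments, each point repeated six times.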

[3] = Cytotoxicity against rat cortical neurons at 100 uM using propidium iodide by flow cytometry; conditions: cortical neurone
[4] = Antimigratory activity against human Gli4 cells on matrix containing laminin after 24 hrs by 2-D migration assay; assay type: functional, cell-based; summary of the method: as §1
[5] = Antiinvasive activity against human Gli4 cells after 48 hrs by matrigel assay; assay type: functional, cell-based
[6] = Cytotoxicity against rat cortical neurons at 100 uM by MAP2 immunofluorescence assay; conditions: cortical neurone
Summary of the method: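 Rat E17 embryonic cortical neurons cultured 17 days, treated 48 h; then 5 μg/mL Hoechst 33342 and 10 μM propidium iodide for 30 min at 37 °C, PBS wash, 4% paraformaldehyde fixation. Fluorescence read on plate reader and by camera imaging; MAP2 immunofluorescence imaged; Triton X-100 (2%) control; mean % PI uptake from three wells per condition.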

A-431 = test: Antiproliferative activity against human A431 cells after 48 to 72 hrs by MTT assay; assay type: functional, cell-based; summary of the method: as §2
C6 [7] = test: Antimigratory activity against rat C6 cells on matrix containing laminin after 24 hrs by 2-D migration assay; assay type: functional, cell-based; summary of the method: as §1
MDA-MB-231 = test: Antiproliferative activity against human MDA-MB-231 cells after 48 to 72 hrs by MTT assay; assay type: functional, cell-based; summary of the method: as §2
SNB-75 [8] = test: Antimigratory activity against human SNB75 cells on matrix containing fibronectin after 24 hrs by 2-D migration assay; assay type: functional, cell-based; summary of the method: as §1
DU-145 = test: Antiproliferative activity against human DU145 cells after 48 to 72 hrs by MTT assay; assay type: functional, cell-based; summary of the method: as §2
[9] = Antimigratory activity against human Gli4 cells on matrix containing fibronectin after 24 hrs by 2-D migration assay; assay type: functional, cell-based; summary of the method: as §1
[10] = Antiinvasive activity against human Gli7 cells after 48 hrs by matrigel assay; assay type: functional, cell-based
[11] = Antimigratory activity against human Gli4 cells on matrix containing vitronectin after 24 hrs by 2-D migration assay; assay type: functional, cell-based; summary of the method: as §1
SNB-75 [12] = test: Antimigratory activity against human SNB75 cells on matrix containing vitronectin after 24 hrs by 2-D migration assay; assay type: functional, cell-based; summary of the method: as §1
C6 [13] = test: Antimigratory activity against rat C6 cells on matrix containing vitronectin after 24 hrs by 2-D migration assay; assay type: functional, cell-based; summary of the method: as §1
[14] = Cytotoxicity against mouse astrocytes at 100 uM by MTT assay; assay type: cell-based; conditions: astrocyte
Summary of the method: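 Primary astrocytes from day-2 newborn mouse cortex, kept 21 days (nonproliferative, GFAP-positive), exposed to compound up to 100 μM; viability by MTT assay.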

[15] = Antimigratory activity against human Gli7 cells on matrix containing fibronectin after 24 hrs by 2-D migration assay; assay type: functional, cell-based; summary of the method: as §1
SNB-75 [16] = test: Antimigratory activity against human SNB75 cells on matrix containing laminin after 24 hrs by 2-D migration assay; assay type: functional, cell-based; summary of the method: as §1
C6 [17] = test: Antimigratory activity against rat C6 cells on matrix containing fibronectin after 24 hrs by 2-D migration assay; assay type: functional, cell-based; summary of the method: as §1
[18] = Antiproliferative activity against human HuH7 cells after 48 to 72 hrs by MTT assay; assay type: functional, cell-based; conditions: Huh-7; summary of the method: as §2
C6 [19] = test: Antiproliferative activity against rat C6 cells after 48 to 72 hrs by MTT assay; assay type: functional, cell-based; summary of the method: as §2
[20] = Antiproliferative activity against human Caco2 cells after 48 to 72 hrs by MTT assay; assay type: functional, cell-based; conditions: Caco-2; summary of the method: as §2
[21] = Antimigratory activity against human Gli7 cells on matrix containing vitronectin after 24 hrs by 2-D migration assay; assay type: functional, cell-based; summary of the method: as §1
MDA-MB-435 = test: Antiproliferative activity against human MDA-MB-435 cells after 48 to 72 hrs by MTT assay; assay type: functional, cell-based; summary of the method: as §2
SNB-75 [22] = test: Antiproliferative activity against human SNB75 cells after 48 to 72 hrs by MTT assay; assay type: functional, cell-based; summary of the method: as §2
[23] = Antiproliferative activity against mouse B16F10 cells after 48 to 72 hrs by MTT assay; assay type: functional, cell-based; conditions: B16-F10; summary of the method: as §2

CC1(C)O[C@@H]2[C@H](O1)[C@@H](Nc1cccc3ccccc13)[P@](=O)(c1ccccc1)O[C@@H]2[C@H]1COC(C)(C)O1
Ki [1]: 100 nM | IC50 [2]: 2330 nM | Activity [3]: Toxic | Ki [4]: 22 nM | Ki [5]: 290 nM | Activity [6]: Toxic | IC50 (A-431): 1340 nM | Ki (C6 [7]): 77 nM | IC50 (MDA-MB-231): 9810 nM | Ki (SNB-75 [8]): 124 nM | IC50 (DU-145): > 100000 nM | Ki [9]: 31 nM | Ki [10]: 46 nM | Ki [11]: 36 nM | Ki (SNB-75 [12]): 100 nM | Ki (C6 [13]): 300 nM | Activity [14]: Toxic | Ki [15]: 16 nM | Ki (SNB-75 [16]): 60 nM | Ki (C6 [17]): 126 nM | IC50 [18]: 6870 nM | IC50 (C6 [19]): 5740 nM | IC50 [20]: > 100000 nM | Ki [21]: 42 nM | IC50 (MDA-MB-435): 4690 nM | IC50 (SNB-75 [22]): 3410 nM | IC50 [23]: > 100000 nM
